Source: ChEMBL document CHEMBL1129346, “First examples of peptidomimetic inhibitors of interleukin-1 beta converting enzyme” (J Med Chem, 1996)

target: T1, Caspase-1 (Homo sapiens) (UniProt P29466); test: The binding affinity of compound was measured against Interleukin-1-beta converting enzyme in monocytic cells; assay type: cell-based
T1 sequence (whole entry): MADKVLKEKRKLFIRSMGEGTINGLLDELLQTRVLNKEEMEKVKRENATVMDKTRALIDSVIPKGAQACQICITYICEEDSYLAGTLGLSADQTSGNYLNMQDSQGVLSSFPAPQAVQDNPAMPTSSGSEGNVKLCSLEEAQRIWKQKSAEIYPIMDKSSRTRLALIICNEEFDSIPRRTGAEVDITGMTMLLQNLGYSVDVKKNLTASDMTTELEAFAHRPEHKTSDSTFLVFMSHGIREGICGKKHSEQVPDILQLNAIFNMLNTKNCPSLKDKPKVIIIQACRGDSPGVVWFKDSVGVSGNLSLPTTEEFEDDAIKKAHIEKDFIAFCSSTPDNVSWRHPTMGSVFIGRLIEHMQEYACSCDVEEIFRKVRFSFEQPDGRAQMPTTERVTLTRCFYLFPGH
In short: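 ICE was partially purified from THP-1 cells by DEAE-Sephacel and Sephadex G-75 steps. The assay buffer was 10 mM HEPES pH 7.5 with 25% glycerol and 1 mM DTT, and the substrate was 10 μM Suc-Tyr-Val-Ala-Asp-AMC. Fluorescence progress curves were recorded at 37 °C over 30 min, and the nonlinear curves were analysed by the Tian–Tsou method. Standard error was <10%.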

Compound	k obs / 1 [M⁻¹ s⁻¹]
O=C(O)C[C@H](NC(=O)Cn1c(-c2ccc(F)cc2)ncc(NC(=O)OCc2ccccc2)c1=O)C(=O)COP(=O)(c1ccccc1)c1ccccc1	145000
O=C(O)C[C@H](NC(=O)Cn1c(-c2ccc(F)cc2)ncc(NC(=O)OCc2ccccc2)c1=O)C(=O)COc1cc(C(F)(F)F)nn1-c1ccccc1	157000

target: T1, Caspase-1 (Homo sapiens); test: Second order rate constant of inactivation for compound was measured against Interleukin-1-beta converting enzyme partially purified from THP-1 cells
In short: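 ICE was partially purified from THP-1 cells by DEAE-Sephacel and Sephadex G-75 steps. Fluorescence progress curves were recorded at 37 °C over 30 min, and the nonlinear curves were analysed by the Tian–Tsou method. Standard error was <10%.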

Compound	k obs / 1 [M⁻¹ s⁻¹]
Cc1ncc(NC(=O)OCc2ccccc2)c(=O)n1CC(=O)N[C@@H](CC(=O)O)C(=O)COc1cc(C(F)(F)F)nn1-c1ccccc1	95000
O=C(O)C[C@H](NC(=O)Cn1c(-c2cccnc2)ncc(NC(=O)OCc2ccccc2)c1=O)C(=O)COc1cc(C(F)(F)F)nn1-c1ccccc1	145000
CC(C)[C@H](NC(=O)OCc1ccccc1)C(=O)N[C@@H](C)C(=O)N[C@@H](CC(=O)O)C(=O)COC(=O)c1c(Cl)cccc1Cl	432000

Second part, the molecule after the results:

k obs / 1 [M⁻¹ s⁻¹]	Compound
268000	O=C(O)C[C@H](NC(=O)Cn1c(-c2ccc(F)cc2)ncc(NC(=O)OCc2ccccc2)c1=O)C(=O)COC(=O)c1c(Cl)cccc1Cl
148000	O=C(O)C[C@H](NC(=O)Cn1c(-c2ccc(F)cc2)ncc(NC(=O)NCc2ccccc2)c1=O)C(=O)COC(=O)c1c(Cl)cccc1Cl
90000	O=C(O)C[C@H](NC(=O)Cn1c(-c2ccc(F)cc2)ncc(NS(=O)(=O)c2ccccc2)c1=O)C(=O)COC(=O)c1c(Cl)cccc1Cl
36000	Nc1cnc(-c2ccc(F)cc2)n(CC(=O)N[C@@H](CC(=O)O)C(=O)COC(=O)c2c(Cl)cccc2Cl)c1=O
90000	CN(C)CCCCCC(=O)Nc1cnc(-c2ccc(F)cc2)n(CC(=O)N[C@@H](CC(=O)O)C(=O)COC(=O)c2c(Cl)cccc2Cl)c1=O
46000	O=C(O)C[C@H](NC(=O)Cn1c(-c2ccc(F)cc2)ncc(NC(=O)c2ccco2)c1=O)C(=O)COC(=O)c1c(Cl)cccc1Cl
